Assay results pooled from the literature.
Protocols differ between the studies behind these lines.
Read-out: enzyme activity
Mode: inhibitor
CDK5 with p35: Cyclin-dependent kinase 5, with p35 (CDK5, Homo sapiens, UniProt Q00535)
CDK5 with p25: Cyclin-dependent kinase 5, with p25 (CDK5, Homo sapiens, UniProt Q00535)

The remaining activity of `COc1cc(Cl)c(C(=O)N[C@@H](CN[C@H]2CC[C@@H](N)CC2)Cc2ccc(C#N)cc2)cc1-c1ccc(CN[C@H](C)c2ccc(C)cc2)o1` is reported as 88% (CDK5 with p35; 1 µM).
`Cc1cnc(NC2CCOCC2)nc1-n1cnc(C(=O)NC(CN)c2cc(F)cc(Cl)c2)c1` (stereo not shown) gave a remaining activity of 4% (CDK5 with p35; radiometric; 1 µM).
The remaining activity of `CC(C)(C)c1nc2c(s1)c1nc(N)ncc1c1ccc(NS(=O)(=O)c3c(F)cccc3F)c(F)c12` is reported as 77% (CDK5 with p35; radiometric; 1 µM).
`CC[C@H](C)[C@H](NC(=O)[C@H](CCC(N)=O)NC(=O)[C@H](CC(C)C)NC(=O)[C@H](CCSC)NC(=O)[C@H](CCCCN)NC(=O)[C@H](CO)NC(=O)[C@H](CO)NC(=O)[C@H](CCSC)NC(=O)[C@H](CC(C)C)NC(=O)[C@H](CC(N)=O)NC(=O)[C@@H](NC(=O)[C@@H](NC(=O)[C@H](CO)NC(=O)[C@H](CC(C)C)NC(=O)[C@H](CS)NC(=O)[C@H](CCCNC(=N)N)NC(=O)[C@H](CC(=O)O)NC(=O)[C@H](Cc1c[nH]c2ccccc12)NC(=O)[C@H](Cc1ccccc1)NC(=O)[C@H](C)NC(=O)[C@H](CCC(=O)O)NC(=O)[C@@H](N)CCCCN)C(C)C)[C@@H](C)CC)C(=O)N[C@@H](CC(N)=O)C(=O)N[C@@H](C)C(=O)O` gave a remaining activity of 28% (CDK5 with p25; radiometric; 500 µM; 20 min).
With `O=C(Nc1cnn(-c2csc(C(=O)NC3COC3)c2)c1)Nc1c(F)cccc1Cl` the remaining activity was 94.3% (CDK5 with p35; 5 µM).
`CC(C)(O)[C@H]1CC[C@H](Nc2ccc3ncc(-c4cccc(C(F)(F)F)c4)n3n2)CC1` has a remaining activity of 97.7% (CDK5 with p35; 1 µM).
For `Cc1sc(C(=O)NC2COC2)cc1-n1cc(NC(=O)Nc2c(F)cccc2Cl)cn1`, the remaining activity was 103% (CDK5 with p35; 10 µM).
For `CCCOc1ccc(OC)c(F)c1C(=O)c1ccc(C(=O)N[C@@H]2CNC[C@H]2NC(=O)c2ccc3[nH]ncc3c2)cc1`, the remaining activity was 114% (CDK5 with p25; 50 nM).
`CCN(CC)c1ccc(C2=NNC(=O)CC2C)cc1[N+](=O)[O-]` (stereo not shown) gave a remaining activity of 109% (CDK5 with p35; 10 µM).
With `O=C(Nc1cnn(-c2csc(C(=O)NC3COC3)c2)c1)Nc1ccccc1Cl` the remaining activity was 95.4% (CDK5 with p35; 5 µM).
